In the library only some 1.5% were active in any assay of this set; here they are far more common.
PPC-1+TRAIL kill – compounds killing PPC-1 cancer cells with TRAIL present, primary screen, TRAIL potentiator project, ATPLite luminescence, uHTS | PPC-1 cells + TRAIL, ATPLite viability luminescence | cell killing (% activity), % at 4 µM or 5 µM | 220,000 tested, 0.41% active | AID 1443, 2008;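 active means cell killing above 50% in the first pass at 4 µM, then a duplicate retest at 5 µM averaging 50% or more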;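 further: plate controls were cells with TRAIL plus DMSO for no effect and medium-only wells lacking cells for full effect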
FLuc stim CS – FLuc activators, initial screening, artefact control for FLuc-dependent activation tests, biochemical, ATPlite luminescence | activation factor at 10 µM | AID 1027, 2008 | ATPlite luciferase biochemical, 10 min; 0 = ATP-free wells, 1 = DMSO control | Luciferin 4-monooxygenase (Photinus pyralis), P08659 | 200,000 tested, under 10 active;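 active means luciferase activation factor, scaled between plate controls, of at least 2 with compound at 10 µM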
Target sequence (P08659 whole entry, looked up): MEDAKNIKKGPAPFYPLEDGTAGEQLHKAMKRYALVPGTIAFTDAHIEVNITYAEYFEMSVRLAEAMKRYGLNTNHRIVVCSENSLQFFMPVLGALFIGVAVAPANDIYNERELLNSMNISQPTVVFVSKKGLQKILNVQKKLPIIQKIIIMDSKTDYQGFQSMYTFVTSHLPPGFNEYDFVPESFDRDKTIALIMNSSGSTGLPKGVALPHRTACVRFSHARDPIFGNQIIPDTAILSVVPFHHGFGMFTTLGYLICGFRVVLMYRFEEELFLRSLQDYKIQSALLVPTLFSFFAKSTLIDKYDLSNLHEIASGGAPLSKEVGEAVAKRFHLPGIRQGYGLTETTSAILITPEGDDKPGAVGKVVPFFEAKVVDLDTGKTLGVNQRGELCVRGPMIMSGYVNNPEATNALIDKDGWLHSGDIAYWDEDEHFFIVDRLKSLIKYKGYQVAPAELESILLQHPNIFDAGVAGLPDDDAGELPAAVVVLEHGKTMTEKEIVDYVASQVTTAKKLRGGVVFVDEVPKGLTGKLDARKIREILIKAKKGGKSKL
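Material: Luciferase/luciferin reagent mix; Doses: test compounds dosed from 2 mM stocks in 100% DMSO; Schedule: 10 min incubation after luciferase reagent addition, room temperature; Measured by: luminescence from luciferase reaction; Read-out: luminescence gain marking luciferase activators.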
TRAIL sens C8 – viability loss with TRAIL in NB7+C8 cells, primary screen, TRAIL sensitizer project, cell-based, ATPlite luminescence; inhibition (viability loss, TRAIL sensitization), % at 10 µM; 360,000 tested, 1% active; AID 624354, 2012;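 active means compounds causing at least 50% loss of cell viability in the single-dose screen, relative to plate controls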
FLuc inh counter – firefly luciferase enzyme inhibitors, primary screen, artefact control for luciferase-based inhibitor screens, biochemical, luminescence, ATPLite. Luciferin 4-monooxygenase (Photinus pyralis), P08659. 10 min. inhibition, % at 10 µM. 200,000 tested, 1.5% active. AID 1006, 2008;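 active means inhibition above about 50% when tested at 10 µM, limit read from the data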
Numbers without * were called inactive; . = no result given.

SMILES	PPC-1+TRAIL kill	FLuc stim CS	TRAIL sens C8	FLuc inh counter
O=C(N/N=C\c1ccc(CNS(=O)(=O)c2ccc(Cl)cc2)o1)C(=O)Nc1ccc(Oc2ccccc2)cc1	1.0	1.1	53.8*	-7.2
CCCCC(=O)N(C)c1c(CC)nc2c(OCC(=O)N3CCOCC3)cccn12	.	.	-0.4	.
COc1cccc(N2CCN(c3ncnc4c3[nH]c3ccccc34)CC2C)c1 (centres undefined)	21.3	1.1	.	-6.9
COc1ccccc1C/C(N)=N/OC(=O)c1ccc(C)c([N+](=O)[O-])c1	3.2	1.1	55.2*	-9.4
Nc1nc(-c2cccc(F)c2)cs1	.	1	2.1	3.4
CN=c1scc(C)n1/N=C/c1cc(Br)c(O)c(Br)c1	10.1	0.7	4.4	32.0
O=C(N/N=C\c1ccc(F)cc1)c1ccc(F)cc1	44.6	0.4	13.7	58.4*
O=C(c1cncc(Br)c1)N1CCN(S(=O)(=O)c2ccc(Cl)cc2)CC1	.	.	-1.7	.
Nc1nc(SCc2ccccc2)c2[nH]cnc2n1	.	.	-7.3	.
CCOc1ccc(/C=N/Nc2ccccn2)cc1OC	13.9	0.4	26.3	58.3*
CC1CN(C(=O)COC(=O)c2ccc(Cl)c(N)c2)CC(C)O1 (centres undefined)	.	.	-7.1	.
CCN1C(=O)/C(=C\c2ccncc2)SC1=S	-1.7	.	5.9	.
CCCCCN=C(N)N/N=C/c1c[nH]c2ccc(OC)cc12	.	.	94.1*	.
O=C(Cc1ccc(S(=O)(=O)N2CCOCC2)s1)NCCOc1ccccc1	.	.	-26.9	.
O=C(CCN1C(=O)C2CC=CCC2C1=O)Nc1nccs1 (centres undefined)	.	.	1.3	.
Cc1cc(NC(=O)c2ccc(Cl)cc2)cc(C)c1OCC(=O)N1CCOCC1	.	.	53.9*	.
CCN(CC)c1ccc(NC(=O)Nc2ccccc2)cc1	.	.	59.2*	.
O=S(=O)(Nc1cc(Sc2cccc3cccnc23)c(O)c2ccccc12)c1ccccc1	70.0*	1.1	.	-6.1
C/C(=N\NC(=O)c1cccs1)c1ccncc1	.	.	0.1	.
COc1cccc(C(=O)Nc2nnc(SCC(=O)NC3CCCC3)s2)c1	.	.	57.3*	.
Cc1ccc(C(=O)Oc2oc(-c3ccccc3)nc2C=Nc2ccc(N(C)C)cc2)cc1	55.8*	0.7	31.7	32.1
CN(C)CCCN(C(=O)c1ccc(C(=O)c2ccccc2)cc1)c1nc2ccc(F)cc2s1	.	.	48.6*	.
c1ccc(-c2noc(-c3ccccc3-c3ccccc3)n2)cc1	5.6	1	0.1	-4.2
Cc1ccc(S(=O)(=O)NCCCCCC(=O)Nc2nccs2)cc1	-9.8	1	-0.1	-2.0
Cc1ccccc1/C=N/Nc1nc2ccccc2[nH]1	-5.3	0.8	1.1	15.1
SMILES	PPC-1+TRAIL kill	FLuc stim CS	TRAIL sens C8	FLuc inh counter
Cc1ccc(-c2nnc(-c3cccc4ccccc34)o2)cc1	.	.	53.4*	.
O=c1c2c(nc3cc(-c4cccc(F)c4)[nH]n13)CCC2	25.0	0.5	22.4	46.7
Cc1ccccc1C(=O)Nc1ccc(-c2nc3ccc(C(=O)c4ccccc4)cc3[nH]2)cc1	5.4	1	-6.0	-2.5
O=C(/C=C/c1ccccc1)Nc1scc(-c2ccccc2)c1C(=O)O	22.5	0.3	30.7	74.3*
COc1cccc(CNc2ccc3[nH]c(=O)[nH]c3c2)c1OCc1ccc(F)cc1	.	.	1.7	.
CCCCCCNC(=O)c1c(O)c2cccc3c2n(c1=O)CCC3	26.4	1.1	-9.5	-8.4
O=C(Nc1nc2ccccc2[nH]1)c1ccccc1O	.	.	48.8*	.
N/C(=N\OCc1ccc([N+](=O)[O-])cc1)c1ccncc1	17.2	0.5	25.4	54.9*
COCCCn1c(SCC(=O)NC2CCCCC2)nc2ccccc2c1=O	.	.	1.6	.
O=C(/C=C/Nc1cccc([N+](=O)[O-])c1)c1cccs1	6.2	0.5	2.0	50.8*
COc1ccc(/C(C)=N/Nc2nc3ccccc3nc2C)cc1	3.2	.	22.5	.
CC(C)(C)Nc1ncnc2c1cnn2-c1ccccc1	27.1	0.3	59.9*	65.8*
COc1ccc(-c2coc3cc(OC)ccc3c2=O)cc1	.	.	32.1	.
O=C(COC(=O)CNS(=O)(=O)c1c(Cl)cccc1Cl)Nc1ccccc1Sc1ccccc1	22.2	1	5.8	-4.2
Cc1cc(/C=C(\C#N)C(=O)Nc2ccccc2)c(C)n1-c1cccnc1	25.7	0.5	33.8	50.7*
CCOc1ccccc1N1CCN(C(=O)c2cc(S(=O)(=O)N3CCCCC3)ccc2C)CC1	.	.	18.8	.
CN1C(=O)N(CC(=O)N2CCN(S(=O)(=O)c3ccc4c(c3)CCC4)CC2)C(=O)C12CCCCC2	.	.	0.7	.
c1ccc(Nc2nc(-c3cccs3)cs2)nc1	12.6	0.3	29.7	68.1*
CCCNC(=S)N1CCC(n2cnc3ccccc32)CC1	-5.1	1.1	-4.8	-5.0
Cc1cc2[nH]c3ccccc3c2c(C)n1	-6.8	1.1	5.3	-6.9
c1ccc(-c2noc(-c3ccc4c(c3)OCO4)n2)cc1	44.5	0.3	42.8	68.6*
Cc1ccc(-c2cnn(-c3ccccc3)c2N)cc1	.	.	78.9*	.
COc1cc2nc(Nc3ccc(C)c(Cl)c3)nc(N)c2cc1OC	.	.	38.0	.
Cc1ccc(C(CNS(=O)(=O)c2ccc(F)cc2)N2CCN(C)CC2)cc1 (centres undefined)	.	.	-3.0	.
Cc1ccc(-c2nc(-c3ccncc3)no2)c(Cl)c1	.	.	55.4*	.
SMILES	PPC-1+TRAIL kill	FLuc stim CS	TRAIL sens C8	FLuc inh counter
CCC(=O)Nc1ccc(NC(=O)c2ccccn2)cn1	18.8	0.6	20.6	41.6
COc1ccccc1CNc1nc(NCCOc2ccccc2Cl)c2sccc2n1	.	.	21.0	.
COc1cc(NC(=O)/C=C/c2ccccc2[N+](=O)[O-])cc(OC)c1	-7.4	1	0.6	-1.3
CCN1/C(=C/c2ccc3cccc(C)c3[n+]2CC)Sc2ccccc21	25.0	1	61.2*	-4.0
CC(=O)N1CCN(c2ccc(NC(=O)c3ccc(C)cc3)cc2)CC1	4.2	1	1.7	-2.0
COc1cc(NS(C)(=O)=O)ccc1Nc1c2ccccc2nc2ccccc12	.	.	6.1	.
Cc1ccc(OCCC(=O)OCC(=O)Nc2cc(S(=O)(=O)N(C)C)ccc2C)cc1	21.6	0.4	-2.7	58.4*
NC(=O)c1sc2cc(C(F)(F)F)cnc2c1-c1ccccc1	1.1	1.1	-3.9	-6.5
Brc1ccc(-c2cn3ccccc3n2)cc1	29.5	.	47.4*	.
Nc1ccc(C(=O)N2CCCC2)cc1	31.3	1.1	-2.9	-6.2
